# According to the M2OR odorant receptor database:
# Legend:
# Conditions in all cases: stereoisomer not certain
# OR2M3 (Homo sapiens) = biological target: T1, OR2M3 (Homo sapiens) (UniProt Q8NG83)
# T1 sequence (whole entry): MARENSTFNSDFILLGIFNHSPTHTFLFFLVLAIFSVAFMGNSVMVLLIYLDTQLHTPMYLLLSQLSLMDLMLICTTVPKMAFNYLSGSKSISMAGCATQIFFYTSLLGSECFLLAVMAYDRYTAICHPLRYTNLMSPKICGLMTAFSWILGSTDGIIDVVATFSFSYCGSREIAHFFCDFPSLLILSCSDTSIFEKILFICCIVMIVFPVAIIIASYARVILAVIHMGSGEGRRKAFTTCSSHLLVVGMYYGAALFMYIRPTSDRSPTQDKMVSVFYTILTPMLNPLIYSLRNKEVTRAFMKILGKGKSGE
# Method in brief: (§1)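 Each entry records the cell line, G-protein, co-transfected protein and tags used. Methods varied with the source, often transient luciferase assays in mammalian cell lines. A receptor–molecule pair is called responsive (active) if the original authors judged its signal statistically different from baseline and non-responsive (inactive) otherwise.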
# OR2L13 (Homo sapiens) = biological target: T2, OR2L13 (Homo sapiens) (UniProt Q8N349)
# T2 sequence (whole entry): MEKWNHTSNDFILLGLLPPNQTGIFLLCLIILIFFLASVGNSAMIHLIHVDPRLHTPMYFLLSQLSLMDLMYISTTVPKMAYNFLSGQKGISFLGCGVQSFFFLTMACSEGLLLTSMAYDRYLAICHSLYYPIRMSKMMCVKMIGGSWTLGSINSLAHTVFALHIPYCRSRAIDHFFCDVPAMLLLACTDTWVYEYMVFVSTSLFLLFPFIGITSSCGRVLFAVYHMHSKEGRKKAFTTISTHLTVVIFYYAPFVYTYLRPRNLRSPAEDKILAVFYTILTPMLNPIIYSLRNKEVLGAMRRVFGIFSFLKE
# Method in brief: as §1
# OR2L2 (Homo sapiens) = biological target: T3, OR2L2 (Homo sapiens) (UniProt Q8NH16)
# T3 sequence (whole entry): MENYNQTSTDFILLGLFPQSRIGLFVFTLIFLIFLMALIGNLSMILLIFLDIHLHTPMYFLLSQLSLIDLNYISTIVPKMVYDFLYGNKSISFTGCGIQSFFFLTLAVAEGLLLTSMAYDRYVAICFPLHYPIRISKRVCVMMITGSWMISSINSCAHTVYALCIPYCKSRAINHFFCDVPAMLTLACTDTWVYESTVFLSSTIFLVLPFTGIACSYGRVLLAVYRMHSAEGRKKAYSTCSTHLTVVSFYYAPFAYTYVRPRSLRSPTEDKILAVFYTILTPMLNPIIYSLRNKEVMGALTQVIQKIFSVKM
# Method in brief: as §1
# OR2L3 (Homo sapiens) = biological target: T4, OR2L3 (Homo sapiens) (UniProt Q8NG85)
# T4 sequence (whole entry): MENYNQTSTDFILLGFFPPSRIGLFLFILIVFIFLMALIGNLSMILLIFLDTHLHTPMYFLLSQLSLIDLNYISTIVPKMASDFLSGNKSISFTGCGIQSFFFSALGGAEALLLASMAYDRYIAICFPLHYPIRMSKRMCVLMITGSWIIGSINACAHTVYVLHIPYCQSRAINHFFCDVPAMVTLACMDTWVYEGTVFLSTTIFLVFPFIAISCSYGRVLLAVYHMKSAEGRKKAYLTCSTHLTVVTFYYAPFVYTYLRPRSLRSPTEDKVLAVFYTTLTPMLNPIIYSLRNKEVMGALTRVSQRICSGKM
# Method in brief: as §1
# OR2L5 (Homo sapiens) = biological target: T5, OR2L5 (Homo sapiens) (UniProt Q8NG80)
# T5 sequence (whole entry): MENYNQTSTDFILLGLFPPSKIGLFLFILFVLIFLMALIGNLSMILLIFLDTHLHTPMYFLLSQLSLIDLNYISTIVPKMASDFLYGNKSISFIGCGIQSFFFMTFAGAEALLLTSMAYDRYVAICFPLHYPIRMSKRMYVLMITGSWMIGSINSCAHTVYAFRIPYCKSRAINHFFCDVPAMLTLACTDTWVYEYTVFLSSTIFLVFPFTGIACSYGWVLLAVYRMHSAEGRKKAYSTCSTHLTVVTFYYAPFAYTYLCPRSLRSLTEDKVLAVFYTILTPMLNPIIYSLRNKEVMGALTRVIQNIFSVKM
# Method in brief: as §1
# OR2L8 (Homo sapiens) = biological target: T6, OR2L8 (Homo sapiens) (UniProt Q8NGY9)
# T6 sequence (whole entry): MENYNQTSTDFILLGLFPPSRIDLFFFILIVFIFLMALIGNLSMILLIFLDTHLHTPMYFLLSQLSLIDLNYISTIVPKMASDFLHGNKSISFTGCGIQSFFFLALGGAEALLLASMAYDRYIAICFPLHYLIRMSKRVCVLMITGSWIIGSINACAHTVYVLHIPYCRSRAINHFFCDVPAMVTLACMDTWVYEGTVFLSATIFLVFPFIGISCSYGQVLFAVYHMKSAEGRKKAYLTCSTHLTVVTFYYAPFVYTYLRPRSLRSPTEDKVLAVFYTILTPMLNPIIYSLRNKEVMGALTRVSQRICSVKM
# Method in brief: as §1
# OR2M2 (Homo sapiens) = biological target: T7, OR2M2 (Homo sapiens) (UniProt Q96R28)
# T7 sequence (whole entry): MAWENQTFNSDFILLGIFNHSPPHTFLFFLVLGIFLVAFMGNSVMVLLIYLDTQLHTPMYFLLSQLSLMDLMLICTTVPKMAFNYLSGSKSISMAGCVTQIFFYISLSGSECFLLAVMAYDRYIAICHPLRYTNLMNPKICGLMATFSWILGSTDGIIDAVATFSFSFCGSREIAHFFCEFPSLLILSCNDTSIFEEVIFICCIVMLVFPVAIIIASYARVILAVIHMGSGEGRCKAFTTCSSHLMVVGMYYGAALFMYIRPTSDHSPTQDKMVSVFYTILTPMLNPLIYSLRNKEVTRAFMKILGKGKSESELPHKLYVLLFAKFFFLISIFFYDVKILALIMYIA
# Method in brief: as §1
# OR2M3 A216T = system: OR2M3 A216T
# OR2M3 A216T, sequence (as listed by the source, stated change not applied): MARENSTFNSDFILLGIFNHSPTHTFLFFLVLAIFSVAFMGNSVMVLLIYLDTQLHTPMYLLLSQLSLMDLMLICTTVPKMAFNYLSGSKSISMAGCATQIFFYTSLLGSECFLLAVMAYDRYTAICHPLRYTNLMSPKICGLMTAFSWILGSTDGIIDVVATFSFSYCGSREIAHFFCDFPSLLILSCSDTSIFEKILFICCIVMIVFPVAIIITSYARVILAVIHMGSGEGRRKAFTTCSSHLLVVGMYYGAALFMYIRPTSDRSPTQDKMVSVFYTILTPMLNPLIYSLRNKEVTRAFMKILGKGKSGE
# Method in brief: as §1
# OR2M3 A33G M144T = system: OR2M3 A33G M144T
# Method in brief: as §1
# OR2M3 A33G = system: OR2M3 A33G
# OR2M3 A33G, sequence (as listed by the source, stated change not applied): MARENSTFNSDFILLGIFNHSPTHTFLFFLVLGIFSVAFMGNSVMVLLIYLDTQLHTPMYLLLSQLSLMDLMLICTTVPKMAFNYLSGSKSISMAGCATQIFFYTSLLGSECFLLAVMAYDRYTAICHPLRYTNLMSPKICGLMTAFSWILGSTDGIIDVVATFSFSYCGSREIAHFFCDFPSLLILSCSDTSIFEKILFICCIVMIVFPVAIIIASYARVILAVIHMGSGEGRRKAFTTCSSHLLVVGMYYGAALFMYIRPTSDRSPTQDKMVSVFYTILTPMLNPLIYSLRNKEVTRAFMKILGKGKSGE
# Method in brief: as §1
smiles,measurement,setting,value
CCc1ccc(O)cc1,odorant receptor agonist call,OR2M3 (Homo sapiens),inactive
CCCCCC(C)O (stereo not drawn),odorant receptor agonist call,OR2M3 (Homo sapiens),inactive
CCCCCCCCCC(=O)OCC,odorant receptor agonist call,OR2L13 (Homo sapiens),inactive
same,odorant receptor agonist call,OR2M3 (Homo sapiens),inactive
CC1=C(O)C(=O)OC1C (stereo not drawn),odorant receptor agonist call,OR2L13 (Homo sapiens),inactive
same,odorant receptor agonist call,OR2L2 (Homo sapiens),inactive
same,odorant receptor agonist call,OR2L3 (Homo sapiens),inactive
same,odorant receptor agonist call,OR2L5 (Homo sapiens),inactive
same,odorant receptor agonist call,OR2L8 (Homo sapiens),inactive
same,odorant receptor agonist call,OR2M2 (Homo sapiens),inactive
same,odorant receptor agonist call,OR2M3 (Homo sapiens),inactive
CCCCC(S)C(C)CO (stereo not drawn),odorant receptor agonist call,OR2L13 (Homo sapiens),inactive
same,odorant receptor agonist call,OR2L2 (Homo sapiens),inactive
same,odorant receptor agonist call,OR2L3 (Homo sapiens),inactive
same,odorant receptor agonist call,OR2L5 (Homo sapiens),inactive
same,odorant receptor agonist call,OR2L8 (Homo sapiens),inactive
same,odorant receptor agonist call,OR2M2 (Homo sapiens),inactive
same,odorant receptor agonist call,OR2M3 (Homo sapiens),inactive
CCOC(=O)C1CCCCC1,odorant receptor agonist call,OR2M3 (Homo sapiens),inactive
CC=Cc1ccc(OC)cc1,odorant receptor agonist call,OR2M3 (Homo sapiens),inactive
C=C(C)C1CC=C(C)CC1 (stereo not drawn),odorant receptor agonist call,OR2L13 (Homo sapiens),inactive
same,odorant receptor agonist call,OR2M3 (Homo sapiens),inactive
CCOC(=O)CCSC,odorant receptor agonist call,OR2M3 (Homo sapiens),inactive
CCC(=O)C1=NCCC1,odorant receptor agonist call,OR2M3 (Homo sapiens),inactive
CCCCCC=CCCC=O,odorant receptor agonist call,OR2M3 (Homo sapiens),inactive
CCCCCCCCC=CC=O,odorant receptor agonist call,OR2M3 (Homo sapiens),inactive
CC(=O)c1c(C)c([N+](=O)[O-])c(C(C)(C)C)c([N+](=O)[O-])c1C,odorant receptor agonist call,OR2L13 (Homo sapiens),inactive
same,odorant receptor agonist call,OR2L3 (Homo sapiens),inactive
same,odorant receptor agonist call,OR2L5 (Homo sapiens),inactive
same,odorant receptor agonist call,OR2L8 (Homo sapiens),inactive
same,odorant receptor agonist call,OR2M2 (Homo sapiens),inactive
same,odorant receptor agonist call,OR2M3 (Homo sapiens),inactive
CSSc1ccoc1C,odorant receptor agonist call,OR2M3 (Homo sapiens),inactive
C=C1CCC2CC1C2(C)C (stereo not drawn),odorant receptor agonist call,OR2L13 (Homo sapiens),inactive
same,odorant receptor agonist call,OR2M3 (Homo sapiens),inactive
CCC(S)C(C)CO (stereo not drawn),odorant receptor agonist call,OR2L13 (Homo sapiens),inactive
same,odorant receptor agonist call,OR2L2 (Homo sapiens),inactive
same,odorant receptor agonist call,OR2L3 (Homo sapiens),inactive
same,odorant receptor agonist call,OR2L5 (Homo sapiens),inactive
same,odorant receptor agonist call,OR2L8 (Homo sapiens),inactive
same,odorant receptor agonist call,OR2M2 (Homo sapiens),inactive
same,odorant receptor agonist call,OR2M3 (Homo sapiens),active
same,odorant receptor agonist call,OR2M3 A216T,active
same,odorant receptor agonist call,OR2M3 A33G M144T,inactive
same,odorant receptor agonist call,OR2M3 A33G,active
CC=CC(=O)C1=C(C)CCCC1(C)C,odorant receptor agonist call,OR2M3 (Homo sapiens),inactive
CC1=CCC2CC1C2(C)C (stereo not drawn),odorant receptor agonist call,OR2L13 (Homo sapiens),inactive
same,odorant receptor agonist call,OR2M3 (Homo sapiens),inactive
CCC(=O)C(C)S (stereo not drawn),odorant receptor agonist call,OR2M3 (Homo sapiens),inactive
CC(=O)c1ccc(C)cc1,odorant receptor agonist call,OR2M3 (Homo sapiens),inactive
CCCCCCCC(=O)OCC,odorant receptor agonist call,OR2L13 (Homo sapiens),inactive
same,odorant receptor agonist call,OR2M3 (Homo sapiens),inactive
CC(CO)CS (stereo not drawn),odorant receptor agonist call,OR2L13 (Homo sapiens),inactive
same,odorant receptor agonist call,OR2L2 (Homo sapiens),inactive
same,odorant receptor agonist call,OR2L3 (Homo sapiens),inactive
same,odorant receptor agonist call,OR2L5 (Homo sapiens),inactive
same,odorant receptor agonist call,OR2L8 (Homo sapiens),inactive
same,odorant receptor agonist call,OR2M2 (Homo sapiens),inactive
same,odorant receptor agonist call,OR2M3 (Homo sapiens),inactive
O=c1ccc2ccccc2o1,odorant receptor agonist call,OR2L13 (Homo sapiens),inactive
same,odorant receptor agonist call,OR2M3 (Homo sapiens),inactive
Cc1c[nH]c2ccccc12,odorant receptor agonist call,OR2M3 (Homo sapiens),inactive
COc1nccnc1C(C)C,odorant receptor agonist call,OR2M3 (Homo sapiens),inactive
CCC(C)CO (stereo not drawn),odorant receptor agonist call,OR2L13 (Homo sapiens),inactive
same,odorant receptor agonist call,OR2M3 (Homo sapiens),inactive
C=Cc1ccc(O)cc1,odorant receptor agonist call,OR2M3 (Homo sapiens),inactive
CC(=O)CC(C)(C)S,odorant receptor agonist call,OR2M3 (Homo sapiens),inactive
CC1CCCCCCCCCCCCC(=O)C1 (stereo not drawn),odorant receptor agonist call,OR2L13 (Homo sapiens),inactive
same,odorant receptor agonist call,OR2L3 (Homo sapiens),inactive
same,odorant receptor agonist call,OR2L5 (Homo sapiens),inactive
same,odorant receptor agonist call,OR2L8 (Homo sapiens),inactive
same,odorant receptor agonist call,OR2M2 (Homo sapiens),inactive
same,odorant receptor agonist call,OR2M3 (Homo sapiens),inactive
CCC(=O)O,odorant receptor agonist call,OR2L13 (Homo sapiens),inactive
same,odorant receptor agonist call,OR2M3 (Homo sapiens),inactive
CC1=CCC(C(C)(C)S)CC1 (stereo not drawn),odorant receptor agonist call,OR2M3 (Homo sapiens),inactive
CC(C)=CC1CC(C)CCO1 (stereo not drawn),odorant receptor agonist call,OR2M3 (Homo sapiens),inactive
CC1=NC(C)C(C)S1 (stereo not drawn),odorant receptor agonist call,OR2L13 (Homo sapiens),inactive
same,odorant receptor agonist call,OR2L2 (Homo sapiens),inactive
same,odorant receptor agonist call,OR2L3 (Homo sapiens),inactive
same,odorant receptor agonist call,OR2L5 (Homo sapiens),inactive
same,odorant receptor agonist call,OR2L8 (Homo sapiens),inactive
same,odorant receptor agonist call,OR2M2 (Homo sapiens),inactive
same,odorant receptor agonist call,OR2M3 (Homo sapiens),inactive
CC(C)=CCCC(C)=CCO,odorant receptor agonist call,OR2L13 (Homo sapiens),inactive
same,odorant receptor agonist call,OR2M3 (Homo sapiens),inactive
CC(=O)O,odorant receptor agonist call,OR2L13 (Homo sapiens),inactive
same,odorant receptor agonist call,OR2M3 (Homo sapiens),inactive
